ChEMBL document CHEMBL4390665, “New 4-phenylcoumarin derivatives as potent 3C protease inhibitors: Design, synthesis, anti-HAV effect and molecular modeling” (Eur J Med Chem, 2019)
Converted amounts (≈) assume the structure as drawn.

Experiments:
Hepatovirus A [1] = test: Antiviral activity against Hepatitis A virus infected in rhesus monkey FRhK4 cells assessed as inhibition in viral replication using cells pre-infected with virus before compound exposure for 72 hrs by MTT assay; format: functional, organism-based; details: FRhK-4, 72 h
Procedure, shortened: (§1)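 FRhK-4 monolayers were infected with HAV for 1 h. Unbound virus was removed and replaced with medium containing non-toxic compound concentrations, then incubated 72 h at 37 °C in 5% CO2. MTT OD540 was read in triplicate alongside virus-infected and cell-only controls to give IC50. TI = CC50/IC50.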

[2] = Cytotoxicity against rhesus monkey FRhK4 cells assessed as reduction in cell viability incubated for 48 hrs by MTT assay; format: cell-based, Macaca mulatta
Procedure, shortened: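 FRhK-4 cells (DMEM, 10% FBS) were seeded at 5 X 10^3 cells/well and grown 24 h. They were exposed to compound at 7.8–1000 µg/mL for 48 h at 37 °C in 5% CO2. MTT (5 mg/mL) was added for 4 h, then DMSO for 30 min, and OD540 read. CC50 was derived from the mean of three ODs versus untreated cells.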

[3] = Therapeutic index, ratio of CC50 of rhesus monkey FRhK cells to IC50 of antiviral activity against Hepatitis A virus infected in rhesus monkey FRhK4 cells; format: toxicity, cell-based; details: read-out: Ratio CC50/IC50
Procedure, shortened: (§2)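 Virucidal format: HAV (10^6 […] TCID50/0.1 ml) was mixed with an equal volume of non-toxic compound concentrations for 1 h at 37 °C. The mixture was added to FRhK-4 monolayers for 1 h, then replaced with medium for 72 h. MTT OD540 was read in triplicate with virus and cell controls to give IC50. TI = CC50/IC50.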

[4] = Therapeutic index, ratio of CC50 of rhesus monkey FRhK cells to IC50 of antiviral activity against Hepatitis A virus infected in rhesus monkey FRhK4 cells assessed as inhibition in viral adsorption using cells pre-incubated with compound for 24 hrs before viral infection for 1 hr by MTT assay; format: toxicity, cell-based; details: read-out: Ratio CC50/IC50
Procedure, shortened: (§3)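 FRhK-4 monolayers in 24-well plates were exposed to non-toxic compound concentrations for 24 h at 37 °C in 5% CO2. Compound was then removed and HAV added for 1 h, after which the inoculum was replaced with medium for 72 h. MTT OD540 was read in triplicate alongside virus-infected and cell-only controls to give IC50. TI = CC50/IC50.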

[5] = Therapeutic index, ratio of CC50 of rhesus monkey FRhK cells to IC50 for antiviral activity against Hepatitis A virus infected in rhesus monkey FRhK4 cells assessed as inhibition in viral replication using cells pre-infected with virus before compound exposure for 72 hrs by MTT assay; format: toxicity, cell-based; details: read-out: Ratio CC50/IC50; procedure, shortened: as §1
Hepatovirus A [6] = test: Antiviral activity against Hepatitis A virus infected in rhesus monkey FRhK4 cells assessed as inhibition in viral adsorption using cells pre-incubated with compound for 24 hrs before viral infection for 1 hr by MTT assay; format: functional, organism-based; details: FRhK-4; procedure, shortened: as §3
Hepatovirus A [7] = test: Antiviral activity against Hepatitis A virus infected in rhesus monkey FRhK4 cells assessed as reduction in virus-induced cytopathic effect incubated for 72 hrs by MTT assay; format: functional, organism-based; details: FRhK-4, 72 h; procedure, shortened: as §2

Row | SMILES | IC50 (Hepatovirus A [1]) | CC50 at 48 h [2] | selectivity ratio [3] | selectivity ratio at 1 h [4] | selectivity ratio at 72 h [5] | IC50 (Hepatovirus A [6]) | IC50 (Hepatovirus A [7])
1 | O=c1cc(-c2ccccc2)c2ccc(O)cc2o1 | 42.5 µg/mL (≈ 178 µM) | 340 µg/mL (≈ 1430 µM) | 70.8 | 0.3 | 8 | 1130 µg/mL (≈ 4760 µM) | 4.8 µg/mL (≈ 20.1 µM)
2 | C/C(=N\NC(=O)COc1ccc2c(-c3ccccc3)cc(=O)oc2c1)c1ccccc1 | 730 µg/mL (≈ 1770 µM) | 438 µg/mL (≈ 1060 µM) | 4 | 2 | 0.6 | 219 µg/mL (≈ 531 µM) | 110 µg/mL (≈ 265 µM)
3 | CCN(CC)CCSc1nnc(COc2ccc3c(-c4ccccc4)cc(=O)oc3c2)o1 | 7.65 µg/mL (≈ 16.9 µM) | 245 µg/mL (≈ 543 µM) | 3 | 77 | 32 | 3.18 µg/mL (≈ 7.04 µM) | 81.6 µg/mL (≈ 181 µM)
4 | CCOC(=O)COc1ccc2c(-c3ccccc3)cc(=O)oc2c1 | 25.7 µg/mL (≈ 79.2 µM) | 900 µg/mL (≈ 2770 µM) | 0.7 | 5 | 35 | 180 µg/mL (≈ 555 µM) | 1290 µg/mL (≈ 3960 µM)
5 | O=c1cc(-c2ccccc2)c2ccc(OCc3nnc(SCCN4CCOCC4)o3)cc2o1 | 622 µg/mL (≈ 1340 µM) | 249 µg/mL (≈ 535 µM) | 25 | 25 | 0.4 | 9.9 µg/mL (≈ 21.3 µM) | 9.9 µg/mL (≈ 21.3 µM)
6 | Cn1c(COc2ccc3c(-c4ccccc4)cc(=O)oc3c2)n[nH]c1=S | 13.5 µg/mL (≈ 36.9 µM) | 648 µg/mL (≈ 1770 µM) | 57 | 0.5 | 48 | 1300 µg/mL (≈ 3550 µM) | 11.3 µg/mL (≈ 30.9 µM)
7 | O=C(COc1ccc2c(-c3ccccc3)cc(=O)oc2c1)N/N=C1/C(=O)Nc2ccccc21 | 121 µg/mL (≈ 275 µM) | 483 µg/mL (≈ 1100 µM) | 6 | 2 | 4 | 242 µg/mL (≈ 550 µM) | 80.5 µg/mL (≈ 183 µM)
8 | Nc1nc2c(ncn2COCCO)c(=O)[nH]1 [ACYCLOVIR] | 30.6 µg/mL (≈ 136 µM) | > 1000 µg/mL | 80 | 85 | 93 | 33.5 µg/mL (≈ 149 µM) | 35.6 µg/mL (≈ 158 µM)
9 | CCNc1nnc(COc2ccc3c(-c4ccccc4)cc(=O)oc3c2)s1 | 25.8 µg/mL (≈ 68 µM) | 129 µg/mL (≈ 340 µM) | 2 | 7 | 5 | 18.4 µg/mL (≈ 48.5 µM) | 64.5 µg/mL (≈ 170 µM)
10 | Cc1cc(C)n(C(=O)COc2ccc3c(-c4ccccc4)cc(=O)oc3c2)n1 | 44.3 µg/mL (≈ 118 µM) | 753 µg/mL (≈ 2010 µM) | 20 | 9 | 17 | 83.6 µg/mL (≈ 223 µM) | 37.6 µg/mL (≈ 100 µM)
11 | O=C(COc1ccc2c(-c3ccccc3)cc(=O)oc2c1)N/N=C1/C(=O)Nc2ccc(Cl)cc21 | 5490 µg/mL (≈ 11600 µM) | 549 µg/mL (≈ 1160 µM) | 0.7 | 0.5 | 0.1 | 1100 µg/mL (≈ 2320 µM) | 784 µg/mL (≈ 1660 µM)
12 | CCn1c(COc2ccc3c(-c4ccccc4)cc(=O)oc3c2)n[nH]c1=S | 82.7 µg/mL (≈ 218 µM) | 597 µg/mL (≈ 1570 µM) | 46 | 12 | 7 | 49.7 µg/mL (≈ 131 µM) | 12.9 µg/mL (≈ 34 µM)
13 | CNC(=S)NNC(=O)COc1ccc2c(-c3ccccc3)cc(=O)oc2c1 | 63.4 µg/mL (≈ 165 µM) | 951 µg/mL (≈ 2480 µM) | 4 | 80 | 15 | 11.9 µg/mL (≈ 31 µM) | 238 µg/mL (≈ 620 µM)
14 | CCn1c(COc2ccc3c(-c4ccccc4)cc(=O)oc3c2)nnc1SCCN1CCOCC1 | 13.4 µg/mL (≈ 27.2 µM) | 942 µg/mL (≈ 1910 µM) | 20 | 0.8 | 70 | 1180 µg/mL (≈ 2390 µM) | 47 µg/mL (≈ 95.4 µM)
15 | CN(C)CCSc1nnc(COc2ccc3c(-c4ccccc4)cc(=O)oc3c2)o1 | 35.8 µg/mL (≈ 84.5 µM) | 897 µg/mL (≈ 2120 µM) | 20 | 8 | 25 | 112 µg/mL (≈ 264 µM) | 44.8 µg/mL (≈ 106 µM)
16 | O=C(COc1ccc2c(-c3ccccc3)cc(=O)oc2c1)N/N=C1/C(=O)Nc2ccc(Br)cc21 | 18.3 µg/mL (≈ 35.3 µM) | 951 µg/mL (≈ 1830 µM) | 73 | 44 | 52 | 21.6 µg/mL (≈ 41.7 µM) | 13 µg/mL (≈ 25.1 µM)
17 | Nn1c(S)nnc1COc1ccc2c(-c3ccccc3)cc(=O)oc2c1 | 72 µg/mL (≈ 197 µM) | 648 µg/mL (≈ 1770 µM) | 3 | 0.2 | 9 | 3240 µg/mL (≈ 8840 µM) | 216 µg/mL (≈ 590 µM)
18 | CNc1nnc(COc2ccc3c(-c4ccccc4)cc(=O)oc3c2)s1 | 145 µg/mL (≈ 397 µM) | 435 µg/mL (≈ 1190 µM) | 0.2 | 0.8 | 3 | 544 µg/mL (≈ 1490 µM) | 2180 µg/mL (≈ 5950 µM)
19 | O=C(COc1ccc2c(-c3ccccc3)cc(=O)oc2c1)NN1C(=O)c2ccccc2C1=O | 1360 µg/mL (≈ 3080 µM) | 951 µg/mL (≈ 2160 µM) | 9 | 72 | 0.7 | 13 µg/mL (≈ 29.5 µM) | 106 µg/mL (≈ 240 µM)
20 | NNC(=O)COc1ccc2c(-c3ccccc3)cc(=O)oc2c1 | 1120 µg/mL (≈ 3610 µM) | 785 µg/mL (≈ 2530 µM) | 0.2 | 7 | 0.7 | 112 µg/mL (≈ 361 µM) | 3920 µg/mL (≈ 12600 µM)
21 | O=c1cc(-c2ccccc2)c2ccc(OCc3n[nH]c(=S)o3)cc2o1 | 7.34 µg/mL (≈ 20.8 µM) | 367 µg/mL (≈ 1040 µM) | 78 | 2 | 50 | 184 µg/mL (≈ 521 µM) | 4.7 µg/mL (≈ 13.3 µM)
